According to ChEMBL document CHEMBL4414680, “Identification of new potent A1 adenosine receptor antagonists using a multistage virtual screening approach” (Eur J Med Chem, 2020):

Assays:
Adenosine receptor A1 [1] = molecular target: T1, Adenosine receptor A1 (Homo sapiens, UniProt P30542); assay: Displacement of [3H]DPCPX from human A1AR expressed in CHO cells incubated for 50 mins by radioligand binding assay; format: cell-based
T1 sequence (P30542 whole entry): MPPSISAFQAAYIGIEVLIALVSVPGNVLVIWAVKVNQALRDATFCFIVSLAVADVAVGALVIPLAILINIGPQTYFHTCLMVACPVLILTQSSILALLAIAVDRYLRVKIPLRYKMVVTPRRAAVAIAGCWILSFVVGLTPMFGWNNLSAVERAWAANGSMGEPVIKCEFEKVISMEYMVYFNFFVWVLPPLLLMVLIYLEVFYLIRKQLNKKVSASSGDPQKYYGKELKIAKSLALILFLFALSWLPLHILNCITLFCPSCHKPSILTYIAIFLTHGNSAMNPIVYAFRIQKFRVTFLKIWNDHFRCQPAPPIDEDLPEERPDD

Homo sapiens = organism: Homo sapiens; assay: Selectivity index, ratio of Ki for human A1AR expressed in CHO cells to Ki for human A2AR expressed in CHO cells by radioligand binding assay; format: cell-based
Adenosine receptor A2a = Adenosine receptor A2a (Homo sapiens, UniProt P29274); assay: Displacement of [3H]ZM241385 from human A2AR expressed in CHO cells after 90 mins by radioligand binding assay; format: cell-based
Adenosine receptor A1 [2] = molecular target: T1, Adenosine receptor A1; assay: Antagonist activity at human A1AR expressed in CHO-K1 cells assessed as reduction in NECA-induced inhibition of forskolin-stimulated cAMP accumulation incubated for 30 mins by fluorescence based assay; format: functional, cell-based
Procedure, shortened: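 CHO-K1 cells stably expressing human A1AR, grown in F12K + 10% FBS + 800 µg/ml hygromycin B at 37 ℃/5% CO2, resuspended in HBSS with 0.1% BSA, 20 mM HEPES, 100 nM IBMX; 8000 cells/well. Ten 3-fold compound dilutions; forskolin (8 µM) plus NECA (40 nM) added, 30 min at 37 ℃. HTRF cAMP detection (Eu3+ cryptate anti-cAMP, d2-cAMP), 1 h room temperature, read at 665/615 nm.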

Adenosine receptor A2a, sequence (P29274 whole entry): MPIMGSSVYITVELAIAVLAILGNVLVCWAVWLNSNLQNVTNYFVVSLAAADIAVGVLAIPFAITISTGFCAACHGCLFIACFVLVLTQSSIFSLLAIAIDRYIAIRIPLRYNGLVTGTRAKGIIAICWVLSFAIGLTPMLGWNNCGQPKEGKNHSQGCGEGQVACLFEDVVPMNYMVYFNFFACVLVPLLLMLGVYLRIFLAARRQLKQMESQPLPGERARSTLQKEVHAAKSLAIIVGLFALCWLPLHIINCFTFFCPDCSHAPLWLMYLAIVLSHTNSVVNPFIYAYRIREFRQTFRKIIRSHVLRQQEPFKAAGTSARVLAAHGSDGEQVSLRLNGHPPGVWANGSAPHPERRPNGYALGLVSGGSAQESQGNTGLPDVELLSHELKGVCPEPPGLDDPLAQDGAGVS

Structure (SMILES) | Ki (Adenosine receptor A1 [1]) | Ratio Ki (Homo sapiens) | Ki (Adenosine receptor A2a) | IC50 (Adenosine receptor A1 [2])
COc1ccc(/C=C/c2ccnc3nc(N4CCCCC4)[nH]c(=O)c23)cc1 | 3.02 µM |  |  | 
COc1ccc(-c2cc(-c3cccc(Br)c3)c(C#N)c(N)n2)cc1 | 0.209 µM | 0.006 | 38 µM | 1.86 µM
CCCN(CCC)c1c(-c2ccccc2)c2cc(Cl)ccc2[nH]c1=O | 25.7 µM |  |  | 
Cc1cc(=O)n2c(n1)NC(Nc1cccc(C)c1C)=NC2c1ccc(F)cc1 (stereo unspecified) | 3.24 µM |  |  | 
CCOC(=O)N1CCN(c2cc(NC3CCCCC3)c3c4c(onc24)-c2ccccc2C3=O)CC1 | 19.5 µM |  |  | 
CC(C)CN1C(=O)/C(=C/c2c(NCCc3ccccc3)nc3ccccn3c2=O)SC1=S | 13.5 µM |  |  | 
O=C1CC(C(=O)Nc2ccccc2)c2c(nc(SCc3ccccc3F)[nH]c2=O)N1 (stereo unspecified) | 7.24 µM |  |  | 
O=c1[nH]c(N2CCCC2)nc2nccc(-c3ccc(Cl)cc3)c12 | 0.776 µM | < 0.01 | > 100 µM | 1.48 µM
Oc1ccccc1Nc1nc(-c2ccccc2)c2cc(Cl)ccc2n1 | 20 µM |  |  | 
C=CCn1c(SCc2ccccn2)nc2c([nH]c3ccccc32)c1=O | 0.708 µM | < 0.01 | > 100 µM | 1.26 µM
Cc1ccc(C2=CC(c3ccccc3Cl)n3nc(CCCO)nc3N2)cc1 (stereo unspecified) | 18.6 µM |  |  | 
N#Cc1c(N)nc2c(c1-c1ccc3c(c1)OCO3)CCCC2 | 0.0741 µM | < 0.001 | > 100 µM | 0.417 µM
Cc1ccc(C(=O)Nc2c(C(=O)NC3CCCC3)[nH]c3ccc(C)cc23)cc1 | 0.513 µM | < 0.01 | > 100 µM | 3.09 µM
CC(C)C(=O)Nc1nc2n(n1)C(c1ccccc1Cl)C=C(c1ccccc1)N2 (stereo unspecified) | 32.4 µM |  |  | 
Cc1cc(C)nc(Nc2nc(-c3ccccc3)c3ccc(Cl)cc3n2)n1 | 6.92 µM |  |  | 
COc1ccccc1CNC(=O)c1cc(Nc2ccccc2C)nc2ccccc12 | 1.12 µM |  |  | 
O=C(Cn1cc(-c2ccccc2)c2ncn(C3CC3)c(=O)c21)NCc1ccc(F)cc1 | 0.589 µM | 0.016 | 36.3 µM | 2.82 µM
CCC(C(=O)n1nc(-c2ccccc2)nc1N)c1ccccc1 (stereo unspecified) | 10.7 µM |  |  | 
